Data set [1] has as its target T1, Alkaline phosphatase, placental type (Homo sapiens, UniProt P05187). Nature of the data set: Inhibition of placental alkaline phosphatase (unknown origin) assessed as para nitrophenylphosphate conversion to p-nitrophenolate at pH 7.8 incubated for 10 mins prior to substrate addition measured after 5 seconds by spectrophotometric analysis. An outline of the steps:
(§1)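 Enzyme (TNAP, PLAP or IAP; final 6.93–11.4 µg/ml) in buffer with inhibitor at 0–400 µM, added from 10 mM DMSO stock. Preincubated 10 min at 37 °C without substrate, then mixed with an equal volume of 0.1 mM pNPP in the same buffer and stirred 5 s. p-Nitrophenolate read at 400 nm (ε 18.5 cm⁻¹ mM⁻¹ at pH 10.4), final DMSO 4% v/v. Activity relative to the no-inhibitor control. pH 7.8 runs used 0.1 M Tris–HCl with 5 mM MgCl2 and 5 mM ZnCl2 at 37 °C.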

In data set [2] the test system is MG-63. In words: Reduction in beta-glycerophosphate-induced mineralization in human MG63 cells at 10 uM after 7 days by Alizarin Red S staining-based assay. In kind it is functional, cell-based. An outline of the steps:
(§2)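 Confluent cells were cultured 7 days in growth medium with ascorbic acid and 7.5 mM β-glycerophosphate, with or without inhibitor (DMSO ≤0.1% v/v). Saos-2 were grown in McCoy's 5A with 15% FBS. Mineral was stained with Alizarin Red S, destained with 3.6% w/v cetylpyridinium chloride in PBS pH 7.0 for 60 min at room temperature, and read at 562 nm. Results are % of control, mean ± SD; MG63 n = 3, Saos-2 n = 9–12.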

Data set [3] can be described thus: Cytotoxicity against human Saos2 cells assessed as cell viability up to 10 uM by MTT assay. As to conditions: saos-2. The format is cell-based. The gist of the method:
(§3)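 MTT viability: cells seeded at 3 × 10^4 cells/cm2 and treated with ascorbic acid plus 7.5 mM β-glycerophosphate, with or without inhibitor (DMSO ≤0.1% v/v final). MTT at 0.5 mg/ml final for 4 h, then solubilization solution overnight at 37 °C. Absorbance at 550 and 690 nm as % of untreated control, mean ± SD. MG63: one pool in triplicate (n = 3). Saos-2: 3–4 pools in triplicate (n = 9–12).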
For orientation: Formazan colour is commonly taken as a measure of viable cells.

The nature of data set [4]: Inhibition of porcine kidney TNAP assessed as para nitrophenylphosphate conversion to p-nitrophenolate at pH 10.4 incubated for 10 mins prior to substrate addition measured after 5 seconds by spectrophotometric analysis. Also on record: species or system Sus scrofa. An outline of the steps: as §1
Data set [5] is described as follows: Cytotoxicity against human MG63 cells assessed as cell viability up to 10 uM by MTT assay. In kind it is cell-based. To be noted: mg-63. The gist of the method: as §3
Data set [6] deals with SAOS-2. In words: Reduction in ascorbic acid-induced mineralization in human Saos2 cells at 10 uM after 7 days by Alizarin Red S staining-based assay relative to control. In kind it is functional. An outline of the steps:
as §2

Data set [7] has as its target T1, Alkaline phosphatase, placental type. In words: Inhibition of placental alkaline phosphatase (unknown origin) assessed as para nitrophenylphosphate conversion to p-nitrophenolate at pH 10.4 incubated for 10 mins prior to substrate addition measured after 5 seconds by spectrophotometric analysis. An outline of the steps:
as §1

Data set [8] relates to MG-63. Nature of the data set: Reduction in ascorbic acid-induced mineralization in human MG63 cells at 10 uM after 7 days by Alizarin Red S staining-based assay. In kind it is functional, cell-based. The gist of the method:
as §2

Data set [9] concerns the target T2, Intestinal-type alkaline phosphatase (Homo sapiens, UniProt P09923). In words: Inhibition of intestinal alkaline phosphatase (unknown origin) assessed as para nitrophenylphosphate conversion to p-nitrophenolate at pH 10.4 incubated for 10 mins prior to substrate addition measured after 5 seconds by spectrophotometric analysis. The gist of the method: as §1
Data set [10] deals with T2, Intestinal-type alkaline phosphatase. Nature of the data set: Inhibition of intestinal alkaline phosphatase (unknown origin) assessed as para nitrophenylphosphate conversion to p-nitrophenolate at pH 7.8 incubated for 10 mins prior to substrate addition measured after 5 seconds by spectrophotometric analysis. The gist of the method: as §1
Data set [11] can be described thus: Solubility of the compound in water by UV spectrometric analysis. In kind it is physicochemical.
Data set [12] in a line: Uncompetitive inhibition of porcine kidney TNAP assessed as para nitrophenylphosphate conversion to p-nitrophenolate at pH 7.8 by Michaelis-Menten plot analysis. Also on record: species or system Sus scrofa. An outline of the steps:
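Porcine kidney TNAP activity measured with pNPP at pH 7.8 in 0.1 M Tris–HCl containing 5 mM MgCl2 and 5 mM ZnCl2 at 37 °C. Inhibitor was preincubated with enzyme for 10 min before substrate, and p-nitrophenolate was read at 400 nm to derive Ki.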

Data set [13] has as its system SAOS-2. In words: Reduction in beta-glycerophosphate-induced mineralization in human Saos2 cells at 10 uM after 7 days by Alizarin Red S staining-based assay relative to control. In kind it is functional. The gist of the method:
as §2

A short description of data set [14]: Inhibition of porcine kidney TNAP assessed as para nitrophenylphosphate conversion to p-nitrophenolate at pH 7.8 incubated for 10 mins prior to substrate addition measured after 5 seconds by spectrophotometric analysis. More on the design: species or system Sus scrofa. An outline of the steps: as §1
The nature of data set [15]: Solubility of the compound.

pIC50, pKi: −log10 of the molar value. ≈ marks a conversion by molar mass, not a printed value. Calls of active or inactive are those of the source. No cut-off for these calls is given here.

For orientation: pIC50 means the IC50 on a negative log10 scale, so that one unit is a factor of ten. Usually solubility stands for the dissolved amount per volume that the medium holds. A word on the pKi: it is the Ki on a negative log10 scale, so that one unit is a factor of ten.

T1 sequence (P05187 whole entry): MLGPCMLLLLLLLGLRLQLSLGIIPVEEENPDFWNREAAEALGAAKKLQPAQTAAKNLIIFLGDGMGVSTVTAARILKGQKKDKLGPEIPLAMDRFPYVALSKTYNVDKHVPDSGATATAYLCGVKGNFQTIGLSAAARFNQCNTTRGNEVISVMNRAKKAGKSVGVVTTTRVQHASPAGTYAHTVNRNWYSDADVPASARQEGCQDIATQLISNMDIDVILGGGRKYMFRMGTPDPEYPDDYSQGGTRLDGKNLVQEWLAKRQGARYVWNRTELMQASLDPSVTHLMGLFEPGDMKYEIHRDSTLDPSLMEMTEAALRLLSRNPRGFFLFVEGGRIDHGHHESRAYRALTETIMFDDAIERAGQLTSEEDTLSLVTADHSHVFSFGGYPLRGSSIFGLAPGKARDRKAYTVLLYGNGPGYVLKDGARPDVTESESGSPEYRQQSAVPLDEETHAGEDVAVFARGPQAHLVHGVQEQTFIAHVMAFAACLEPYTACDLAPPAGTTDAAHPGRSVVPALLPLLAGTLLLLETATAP
T2 sequence (P09923 whole entry): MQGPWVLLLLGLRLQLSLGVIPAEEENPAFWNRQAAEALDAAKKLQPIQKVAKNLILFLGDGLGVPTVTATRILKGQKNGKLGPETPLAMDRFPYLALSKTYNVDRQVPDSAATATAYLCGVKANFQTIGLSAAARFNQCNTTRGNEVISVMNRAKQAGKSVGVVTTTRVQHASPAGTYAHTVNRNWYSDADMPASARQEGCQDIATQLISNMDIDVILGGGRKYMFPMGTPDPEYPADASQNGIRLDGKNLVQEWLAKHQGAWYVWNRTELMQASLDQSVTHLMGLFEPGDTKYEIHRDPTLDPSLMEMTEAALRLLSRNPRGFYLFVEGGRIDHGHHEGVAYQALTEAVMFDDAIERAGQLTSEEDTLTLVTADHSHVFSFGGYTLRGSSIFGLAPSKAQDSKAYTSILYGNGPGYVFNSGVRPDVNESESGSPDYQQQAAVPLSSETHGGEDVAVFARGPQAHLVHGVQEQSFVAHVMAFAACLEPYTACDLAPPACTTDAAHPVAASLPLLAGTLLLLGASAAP

Regarding `Cl.c1ccc2sc(C3CN4CCSC4=N3)cc2c1` (racemic), the pIC50 in data set [1] is less than 3.40; in data set [4], 4.79; in data set [7], less than 3.40; in [9], less than 3.40; in data set [10] it was less than 3.40; in [14], 5.26. Further, the result in the data set with MG-63 [2], with SAOS-2 [6], with MG-63 [8] and in the data set on SAOS-2 [13] was Active. For the same compound, the Activity entry in data set [3] and in data set [5] was “Non-toxic” each time. The compound further yielded a solubility in data set [11] of 450 µM. In [12], the pKi was 5.30.

In the case of `c1ccc([C@H]2CN3CCSC3=N2)cc1` [LEVAMISOLE], the pIC50 in [1] was less than 3.40; in [4], 4.20; in data set [7] it was less than 3.40; in [9], less than 3.40; in data set [10], less than 3.40; in [14], 4.63. Also, the result in the data set on MG-63 [2] and in the data set with MG-63 [8] was Active. The Activity result in data set [3] is listed as “Non-toxic”; in [5], “Non-toxic”; with SAOS-2 [6] it was 33%; in the data set on SAOS-2 [13], 33%. This compound returned a solubility in [15] of 200000 µM (≈ 40.9 mg/mL). For the same compound, the negative-log Ki (pKi) in data set [12] was 4.52.

On to `Cl.O=[N+]([O-])c1ccc2sc(C3CN4C=CSC4=N3)cc2c1` (racemic), for which the pIC50 in data set [1] was less than 3.40; in data set [4], 5.48; in [7] it was less than 3.40; in data set [9] it was less than 3.40; in data set [10], less than 3.40; in [14], 5.68. Also, the figures for the Activity result (in data set [3]; in the data set on SAOS-2 [6]; with SAOS-2 [13]) were “Non-toxic”, 25% and 25%, respectively. The compound further yielded a solubility in data set [11] of 6900 µM. The negative logarithm of the Ki (pKi) in data set [12] is 5.89.

On to `C1=CN2CC(c3cc4ccccc4s3)N=C2S1.Cl` (racemic), for which the pIC50 in data set [1] was less than 3.40; in [4], 4.88; in data set [7], less than 3.40; in data set [9], less than 3.40; in data set [10], less than 3.40; in data set [14], 5.36. The result in the data set with MG-63 [2], in the data set with SAOS-2 [6], with MG-63 [8] and with SAOS-2 [13] was Active. Further, the Activity result in data set [3] and in [5] was “Non-toxic” each time. Moreover, the solubility in data set [11] stood at 1300 µM. In data set [12], the negative logarithm of the Ki (pKi) was 5.41.

Take `Cl.Nc1ccc2sc(C3CN4C=CSC4=N3)cc2c1` (racemic): the pIC50 in [1] is less than 3.40; in data set [4], 4.63; in data set [7], less than 3.40; in data set [9], less than 3.40; in [10], less than 3.40; in data set [14] it was 4.74. The Activity result in data set [3] is on record as “Non-toxic”. Moreover, the result in the data set on SAOS-2 [6] and in the data set with SAOS-2 [13] was Active. Besides, in [11], the solubility amounted to 1770 µM. Also, in data set [12], the pKi was 4.99.

These data come from ChEMBL document CHEMBL3091295, “Inhibitors of tissue-nonspecific alkaline phosphatase: design, synthesis, kinetics, biomineralization and cellular tests” (Bioorg Med Chem, 2013).
